Published values pooled from the literature.
Compare with care: the assays were run in different laboratories.
Target: Sodium-dependent noradrenaline transporter (SLC6A2, Homo sapiens, UniProt P23975)

CNc1nc(C#Cc2ccc(Cl)s2)nc2c1ncn2[C@H]1[C@H](O)[C@H](O)[C@]2(C(=O)OC)C[C@H]12 — Ki (ligand displacement, radioligand; cell membranes): > 10000 nM
CCCCN1CCC(COC(=O)c2ccc(N)c(OCF)c2)CC1 — Ki (cell-free assay, radioligand): 1400 nM
Clc1ccc(C(c2ccccc2)c2nnnn2CCCCN2CCC(CCc3ccccc3)CC2)cc1 (stereo not drawn) — IC50 (transporter uptake, inhibitor): 424 nM
CNC(=O)[C@@]12C[C@@H]1[C@@H](n1cnc3c(NCc4cccc(Cl)c4)nc(C#Cc4ccccc4)nc31)[C@H](O)[C@@H]2O — Ki (ligand displacement, radioligand): 3160 nM
CCOC(=O)[C@@]12C[C@@H]1[C@@H](n1cnc3c(NC)nc(C#Cc4ccc(Cl)s4)nc31)[C@H](O)[C@@H]2O — Ki (ligand displacement, radioligand; cell membranes): > 8400 nM
CCOC(=O)[C@@]12C[C@@H]1[C@@H](n1ccc3c(NC)nc(C#Cc4ccc(Cl)s4)nc31)[C@H](O)[C@@H]2O — IC50 (transporter uptake, inhibitor, radiometric): > 10000 nM
CCN(CC)c1ccc(C2Nc3ccc(C(=O)c4ccccc4)cc3NC3=C2C(=O)CC(C)(C)C3)cc1 (stereo not drawn) — Ki (cell-free assay, radioligand): 4860 nM
CCC(C)C(=O)[C@]12C(=O)[C@](CC=C(C)C)(C[C@H](CC=C(C)C)[C@@]1(C)CCC=C(C)C)C(=O)C(CC=C(C)C)=C2O (stereo partly drawn) — Ki (ligand displacement, radioligand; cell membranes): 7320 nM
CCn1c(-c2nc3ccc(C(=O)N4CCCC(N)C4)cc3n2C)cc2ccccc21 (stereo not drawn) — IC50 (transporter uptake, inhibitor): 39800 nM
Clc1ccc(C(c2ccc(Cl)cc2)c2nnnn2CCCCN2CCC(Cc3ccccc3)CC2)cc1 — IC50 (transporter uptake, inhibitor): 469 nM
O[C@@H]1[C@H](O)[C@@H]2C[C@@H]2[C@H]1n1cnc2c(NCCc3ccccc3)nc(C#Cc3ccccc3)nc21 — Ki (ligand displacement, radioligand): 2800 nM
Clc1ccc(C(c2ccccc2)c2nnnn2CCCN2CCC(Cc3ccccc3)CC2)cc1 (stereo not drawn) — IC50 (transporter uptake, inhibitor): 174 nM
CCn1c(-c2nc3cc(C(=O)N4CCC[C@@H](N)C4)cc(OC)c3n2C)cc2cccnc21 — IC50 (transporter uptake, inhibitor): 31600 nM
OCCCN1CC[C@@H]2C[C@H]1c1cc(-c3ccc(C(F)(F)F)cc3)ccc12 — Ki (ligand displacement, radioligand): 405 nM
Clc1ccc(CC2CCN(CCCCn3nnnc3C(c3ccccc3)c3ccccc3)CC2)cc1Cl — IC50 (transporter uptake, inhibitor): 724 nM
